In ChEMBL document CHEMBL1275561, “In vitro activities of doripenem, a new broad-spectrum carbapenem, against recently collected clinical anaerobic isolates, with emphasis on the Bacteroides fragilis group” (2008):
Values after ≈ are worked out from the molar mass of the structure shown.

Assays:
Assay type in all cases: functional
[1] = test system: Parabacteroides distasonis; test: Antimicrobial activity against Bacteroides distasonis by agar dilution method
Outline: (§1)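 CLSI agar dilution on enriched brucella agar (5% lysed defibrinated sheep blood, 1 μg/ml vitamin K1), with drug plates made on the test day. Log-phase cells were adjusted to 0.5 McFarland, and about 10^5 CFU/spot was delivered by Steers replicator. Plates were incubated anaerobically at 37°C for 48 h. MIC was the lowest concentration giving a marked growth change versus the control plate. Controls were B. fragilis ATCC 25285 and B. thetaiotaomicron ATCC 29741.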

Bacteroides caccae [2] = test: Antimicrobial activity against Bacteroides caccae assessed as resistant isolates by agar dilution method
Outline: (§2)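 CLSI agar dilution on enriched brucella agar (5% lysed defibrinated sheep blood, 1 μg/ml vitamin K1), plates made on test day. Log-phase inocula adjusted to 0.5 McFarland; about 10^5 CFU/spot by Steers replicator. Incubated anaerobically at 37°C for 48 h. MIC was the lowest concentration giving a marked change in growth versus the drug-free control plate. Resistance rates used CLSI anaerobe breakpoints. Controls were B. fragilis ATCC 25285 and B. thetaiotaomicron ATCC 29741.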

Bacteroides caccae [3] = test: Antimicrobial activity against Bacteroides caccae by agar dilution method; outline: as §1
[4] = test system: Parabacteroides distasonis; test: Antimicrobial activity against Bacteroides distasonis assessed as resistant isolates by agar dilution method; outline: as §2
Bacteroides fragilis [5] = test: Antimicrobial activity against Bacteroides fragilis by agar dilution method; outline: as §1
Bacteroides fragilis [6] = test: Antimicrobial activity against Bacteroides fragilis assessed as resistant isolates by agar dilution method; outline: as §2
Bacteroides ovatus [7] = test: Antimicrobial activity against Bacteroides ovatus by agar dilution method; outline: as §1
Bacteroides ovatus [8] = test: Antimicrobial activity against Bacteroides ovatus assessed as resistant isolates by agar dilution method; outline: as §2
[9] = test system: Bacteroides thetaiotaomicron; test: Antimicrobial activity against Bacteroides thetaiotaomicron by agar dilution method; outline: as §1
[10] = test system: Bacteroides thetaiotaomicron; test: Antimicrobial activity against Bacteroides thetaiotaomicron assessed as resistant isolates by agar dilution method; outline: as §2
Bacteroides uniformis [11] = test: Antimicrobial activity against Bacteroides uniformis by agar dilution method; outline: as §1
Bacteroides uniformis [12] = test: Antimicrobial activity against Bacteroides uniformis assessed as resistant isolates by agar dilution method; outline: as §2
Phocaeicola vulgatus [13] = test: Antimicrobial activity against Bacteroides vulgatus by agar dilution method; outline: as §1
Phocaeicola vulgatus [14] = test: Antimicrobial activity against Bacteroides vulgatus assessed as resistant isolates by agar dilution method; outline: as §2
Bacteroides eggerthii [15] = test: Antimicrobial activity against Bacteroides eggerthii by agar dilution method; outline: as §1
Bacteroides eggerthii [16] = test: Antimicrobial activity against Bacteroides eggerthii assessed as resistant isolates by agar dilution method; outline: as §2
Parabacteroides merdae [17] = test: Antimicrobial activity against Bacteroides merdae by agar dilution method; outline: as §1
Parabacteroides merdae [18] = test: Antimicrobial activity against Bacteroides merdae assessed as resistant isolates by agar dilution method; outline: as §2
Bacteroides nordii [19] = test: Antimicrobial activity against Bacteroides nordii by agar dilution method; outline: as §1
Bacteroides nordii [20] = test: Antimicrobial activity against Bacteroides nordii assessed as resistant isolates by agar dilution method; outline: as §2
Clostridioides difficile = test: Antimicrobial activity against Clostridium difficile by agar dilution method
Clostridium perfringens = test: Antimicrobial activity against Clostridium perfringens by agar dilution method
[Clostridium] innocuum [21] = Antimicrobial activity against Clostridium innocuum by agar dilution method
[Clostridium] innocuum [22] = Antimicrobial activity against Clostridium innocuum assessed as resistant isolates by agar dilution method; conditions: pooled result: one value given for 4 cell lines, strains, targets or settings
[23] = test system: Clostridium paraputrificum; test: Antimicrobial activity against Clostridium paraputrificum by agar dilution method
Clostridium subterminale = test: Antimicrobial activity against Clostridium subterminale by agar dilution method
Clostridium tertium = test: Antimicrobial activity against Clostridium tertium by agar dilution method
Finegoldia magna [24] = test: Antimicrobial activity against Finegoldia magna by agar dilution method
Outline: (§3)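 Gram-positive anaerobes were tested by CLSI agar dilution on brucella agar enriched with 5% lysed defibrinated sheep blood and 1 μg/ml vitamin K1. Inoculum was log-phase growth at 0.5 McFarland, about 10^5 CFU/spot by replicator. Incubation was anaerobic, 37°C, 48 h. MIC was the lowest concentration with a marked growth change versus the drug-free plate. Eubacterium lentum ATCC 43055 was the control, and tests were repeated if it fell outside the CLSI range.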

Finegoldia magna [25] = test: Antimicrobial activity against Finegoldia magna assessed as resistant isolates by agar dilution method
Outline: (§4)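 Agar dilution following CLSI on brucella agar with 5% lysed defibrinated sheep blood and 1 μg/ml vitamin K1, plates made on test day. Log-phase cells at 0.5 McFarland, about 10^5 CFU/spot by Steers replicator, 48 h anaerobic at 37°C. MIC read as the lowest concentration causing a marked growth change versus control. Resistance counted by CLSI anaerobe breakpoints. Eubacterium lentum ATCC 43055 served as control.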

[26] = test system: Peptoniphilus asaccharolyticus; test: Antimicrobial activity against Peptoniphilus asaccharolyticus by agar dilution method; outline: as §3
[27] = test system: Peptoniphilus asaccharolyticus; test: Antimicrobial activity against Peptoniphilus asaccharolyticus assessed as resistant isolates by agar dilution method; conditions: pooled result: one value given for 4 cell lines, strains, targets or settings; outline: as §4
Parvimonas micra = test: Antimicrobial activity against Micromonas micros by agar dilution method; outline: as §3
Anaerococcus prevotii = test: Antimicrobial activity against Anaerococcus prevotii by agar dilution method; outline: as §3
Peptostreptococcus sp. = test: Antimicrobial activity against Peptostreptococcus sp. by agar dilution method
Outline: (§5)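 Log-phase isolates were adjusted to 0.5 McFarland, and about 10^5 CFU/spot was delivered by Steers replicator. Plates were incubated anaerobically at 37°C for 48 h. MIC was the lowest concentration giving a marked growth change versus the control plate. Eubacterium lentum ATCC 43055 was the QC strain, with repeats when out of range.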

Cutibacterium acnes [28] = test: Antimicrobial activity against Propionibacterium acnes by agar dilution method; outline: as §5
Cutibacterium acnes [29] = test: Antimicrobial activity against Propionibacterium acnes assessed as resistant isolates by agar dilution method; outline: as §4
Propionibacterium [30] = test: Antimicrobial activity against Propionibacterium sp. by agar dilution method; outline: as §5
Propionibacterium [31] = test: Antimicrobial activity against Propionibacterium sp. assessed as resistant isolates by agar dilution method; outline: as §4

**Q.** Which results are given for C[C@@H](O)[C@H]1C(=O)N2C(C(=O)O)=C(S[C@@H]3CN[C@H](C(=O)N(C)C)C3)[C@H](C)[C@H]12 [MEROPENEM]?
**A.** MIC50 [1]: 1 µg/mL (≈ 2.61 µM); MIC90 [1]: 2 µg/mL (≈ 5.22 µM); Activity (Bacteroides caccae [2]): 0%; MIC50 (Bacteroides caccae [3]): 0.25 µg/mL (≈ 0.652 µM); MIC90 (Bacteroides caccae [3]): 2 µg/mL (≈ 5.22 µM); Activity [4]: 0%; MIC50 (Bacteroides fragilis [5]): 0.25 µg/mL (≈ 0.652 µM); MIC90 (Bacteroides fragilis [5]): 1 µg/mL (≈ 2.61 µM); Activity (Bacteroides fragilis [6]): 1.5%; MIC50 (Bacteroides ovatus [7]): 0.5 µg/mL (≈ 1.3 µM); MIC90 (Bacteroides ovatus [7]): 2 µg/mL (≈ 5.22 µM); Activity (Bacteroides ovatus [8]): 0%; MIC50 [9]: 0.5 µg/mL (≈ 1.3 µM); MIC90 [9]: 2 µg/mL (≈ 5.22 µM); Activity [10]: 0%; MIC50 (Bacteroides uniformis [11]): 0.25 µg/mL (≈ 0.652 µM); MIC90 (Bacteroides uniformis [11]): 0.5 µg/mL (≈ 1.3 µM); Activity (Bacteroides uniformis [12]): 0%; MIC50 (Phocaeicola vulgatus [13]): 0.5 µg/mL (≈ 1.3 µM); MIC90 (Phocaeicola vulgatus [13]): 2 µg/mL (≈ 5.22 µM); Activity (Phocaeicola vulgatus [14]): 0%; MIC50 (Bacteroides eggerthii [15]): 0.25 µg/mL (≈ 0.652 µM); MIC90 (Bacteroides eggerthii [15]): 1 µg/mL (≈ 2.61 µM); Activity (Bacteroides eggerthii [16]): 0%; MIC50 (Parabacteroides merdae [17]): 0.25 µg/mL (≈ 0.652 µM); MIC90 (Parabacteroides merdae [17]): 1 µg/mL (≈ 2.61 µM); Activity (Parabacteroides merdae [18]): 0%; MIC50 (Bacteroides nordii [19]): 0.25 µg/mL (≈ 0.652 µM); MIC90 (Bacteroides nordii [19]): 1 µg/mL (≈ 2.61 µM); Activity (Bacteroides nordii [20]): 0%; MIC (Clostridioides difficile): 1 µg/mL (≈ 2.61 µM); MIC (Clostridium perfringens): 0.06 µg/mL (≈ 0.156 µM); MIC50 (Clostridium perfringens): 0.06 µg/mL (≈ 0.156 µM); MIC90 (Clostridium perfringens): 0.125 µg/mL (≈ 0.326 µM); MIC50 ([Clostridium] innocuum [21]): 2 µg/mL (≈ 5.22 µM); MIC90 ([Clostridium] innocuum [21]): 2 µg/mL (≈ 5.22 µM); Activity ([Clostridium] innocuum [22]): 0%; MIC50 [23]: 2 µg/mL (≈ 5.22 µM); MIC90 [23]: 2 µg/mL (≈ 5.22 µM); MIC50 (Clostridium subterminale): 2 µg/mL (≈ 5.22 µM); MIC90 (Clostridium subterminale): 2 µg/mL (≈ 5.22 µM); MIC50 (Clostridium tertium): 2 µg/mL (≈ 5.22 µM); MIC90 (Clostridium tertium): 2 µg/mL (≈ 5.22 µM); MIC50 (Finegoldia magna [24]): 0.125 µg/mL (≈ 0.326 µM); MIC90 (Finegoldia magna [24]): 0.125 µg/mL (≈ 0.326 µM); Activity (Finegoldia magna [25]): 0%; MIC50 [26]: 0.125 µg/mL (≈ 0.326 µM); MIC90 [26]: 0.5 µg/mL (≈ 1.3 µM); Activity [27]: 0%; MIC50 (Parvimonas micra): 0.125 µg/mL (≈ 0.326 µM); MIC90 (Parvimonas micra): 0.5 µg/mL (≈ 1.3 µM); MIC50 (Anaerococcus prevotii): 0.125 µg/mL (≈ 0.326 µM); MIC90 (Anaerococcus prevotii): 0.5 µg/mL (≈ 1.3 µM); MIC50 (Peptostreptococcus sp.): 0.125 µg/mL (≈ 0.326 µM); MIC90 (Peptostreptococcus sp.): 0.5 µg/mL (≈ 1.3 µM); MIC (Cutibacterium acnes [28]): 0.06 µg/mL (≈ 0.156 µM); MIC50 (Cutibacterium acnes [28]): 0.06 µg/mL (≈ 0.156 µM); MIC90 (Cutibacterium acnes [28]): 0.06 µg/mL (≈ 0.156 µM); Activity (Cutibacterium acnes [29]): 0%; MIC (Propionibacterium [30]): 0.06 µg/mL (≈ 0.156 µM); MIC50 (Propionibacterium [30]): 0.06 µg/mL (≈ 0.156 µM); MIC90 (Propionibacterium [30]): 0.25 µg/mL (≈ 0.652 µM); Activity (Propionibacterium [31]): 0%
